According to ChEMBL document CHEMBL1142459, “Design and synthesis of a novel series of pyranonaphthoquinones as topoisomerase II catalytic inhibitors” (J Med Chem, 2008):
Active and inactive are the calls of the source. The rule behind the calls is not given here.

Tests used:
[1] = target: DNA topoisomerase 2-alpha (Homo sapiens) (UniProt P11388); test: Inhibition of human topoisomerase 2 alpha-mediated Crithidia fasciculate kDNA decatenation at 100 uM
[2] = target: DNA topoisomerase 2-alpha (Homo sapiens) (UniProt P11388); test: Inhibition of human topoisomerase 2 alpha-mediated bacterial plasmid DNA relaxation assessed as pRYG negative supercoiled form at 100 uM
[3] = target: DNA topoisomerase 2-alpha (Homo sapiens) (UniProt P11388); test: Inhibition of human topoisomerase 2 alpha-mediated bacterial plasmid DNA relaxation assessed as pRYG negative supercoiled form added 100 uM after relaxation
Nucleic Acid = test: DNA intercalative activity assessed retardation in migration of negatively supercoiled small circular Escherichia coli pBSKS in agarose gel electrophoresis at 100 uM; format: nucleic-acid assay
Outline: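 250 ng negatively supercoiled pBSKS incubated 10 min at 37 °C with compound at 100 µM in 1% (v/v) DMSO; ethidium bromide 1 µg/mL as intercalator control. Run on 1% agarose in 1× TBE without ethidium bromide at 0.5 V/cm (low field); retardation of migration scored.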

DNA topoisomerase 2-alpha (Homo sapiens), sequence (P11388 whole entry): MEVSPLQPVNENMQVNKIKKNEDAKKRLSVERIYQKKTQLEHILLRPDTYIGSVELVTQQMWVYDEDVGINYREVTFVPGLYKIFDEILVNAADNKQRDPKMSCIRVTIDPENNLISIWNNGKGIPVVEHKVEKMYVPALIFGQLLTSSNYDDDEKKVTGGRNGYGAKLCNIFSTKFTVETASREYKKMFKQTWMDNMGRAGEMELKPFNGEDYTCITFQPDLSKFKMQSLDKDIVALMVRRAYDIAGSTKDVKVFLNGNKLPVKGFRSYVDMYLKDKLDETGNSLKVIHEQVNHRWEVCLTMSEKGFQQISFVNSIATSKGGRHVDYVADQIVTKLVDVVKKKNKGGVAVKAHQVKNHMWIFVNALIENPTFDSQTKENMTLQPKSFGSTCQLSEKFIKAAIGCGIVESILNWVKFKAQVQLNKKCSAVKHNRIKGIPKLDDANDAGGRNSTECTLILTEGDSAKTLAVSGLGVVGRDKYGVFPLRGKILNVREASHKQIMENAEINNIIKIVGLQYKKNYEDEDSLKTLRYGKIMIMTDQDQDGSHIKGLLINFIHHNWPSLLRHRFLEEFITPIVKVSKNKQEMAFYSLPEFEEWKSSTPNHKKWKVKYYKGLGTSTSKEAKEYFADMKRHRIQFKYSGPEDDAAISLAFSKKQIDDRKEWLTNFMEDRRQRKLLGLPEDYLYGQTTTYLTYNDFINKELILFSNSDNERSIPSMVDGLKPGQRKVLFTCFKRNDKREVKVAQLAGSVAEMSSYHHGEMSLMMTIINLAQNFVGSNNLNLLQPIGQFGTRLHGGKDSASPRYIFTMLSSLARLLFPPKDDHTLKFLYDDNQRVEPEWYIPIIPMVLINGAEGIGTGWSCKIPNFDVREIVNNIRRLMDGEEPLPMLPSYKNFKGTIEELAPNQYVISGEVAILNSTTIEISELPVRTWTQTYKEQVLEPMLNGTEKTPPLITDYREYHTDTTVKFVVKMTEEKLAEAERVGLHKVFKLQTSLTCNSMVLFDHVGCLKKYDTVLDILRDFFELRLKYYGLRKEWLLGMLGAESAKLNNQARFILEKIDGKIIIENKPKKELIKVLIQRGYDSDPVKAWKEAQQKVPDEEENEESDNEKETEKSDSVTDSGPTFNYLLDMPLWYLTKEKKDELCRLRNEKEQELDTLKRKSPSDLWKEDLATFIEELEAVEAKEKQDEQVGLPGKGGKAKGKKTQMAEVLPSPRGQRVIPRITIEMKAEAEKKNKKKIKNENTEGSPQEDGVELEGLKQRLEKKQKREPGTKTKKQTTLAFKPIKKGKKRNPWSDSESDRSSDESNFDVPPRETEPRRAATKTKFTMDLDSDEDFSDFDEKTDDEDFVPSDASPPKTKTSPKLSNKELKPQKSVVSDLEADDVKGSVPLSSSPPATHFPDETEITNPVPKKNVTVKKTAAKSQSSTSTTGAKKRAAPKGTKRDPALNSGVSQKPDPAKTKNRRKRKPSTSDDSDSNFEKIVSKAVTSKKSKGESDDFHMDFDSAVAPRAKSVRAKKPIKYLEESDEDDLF

| Structure (SMILES) | Activity [1] | Activity [2] | Activity [3] | Activity (Nucleic Acid) |
| --- | --- | --- | --- | --- |
| C[C@@H]1CC[C@H]2[C@H]1C1=C(OC2(C)C)C(=O)c2ccccc2C1=O | inactive | inactive | inactive | inactive |
| CC1(C)OC2=C(C(=O)C(=O)c3ccccc32)[C@@H]2c3c(ccc4ccccc34)OC[C@@H]21 | Active | Active | inactive | inactive |
| CC1(C)OC2=C(C(=O)c3ccccc3C2=O)[C@H]2c3c(ccc4ccccc34)OC[C@H]21 | inactive | inactive | inactive | inactive |
| COc1cc([C@@H]2c3cc4c(cc3[C@@H](O[C@@H]3O[C@@H]5CO[C@@H](C)O[C@H]5[C@H](O)[C@H]3O)[C@H]3COC(=O)[C@H]23)OCO4)cc(OC)c1O | – | inactive | Active | inactive |
| C[C@@H]1CC[C@@H]2[C@@H](C1)C1=C(OC2(C)C)C(=O)c2ccccc2C1=O | inactive | inactive | inactive | inactive |
| COc1ccc2c(c1)OC[C@@H]1[C@H]2C2=C(OC1(C)C)C(=O)c1ccccc1C2=O | Active | Active | inactive | inactive |
| CC1(C)OC2=C(C(=O)C(=O)c3ccccc32)[C@@H]2c3cc(Br)ccc3OC[C@@H]21 | Active | Active | inactive | inactive |
| COc1ccc2c(c1)OC[C@H]1[C@@H]2C2=C(OC1(C)C)c1ccccc1C(=O)C2=O | Active | Active | inactive | inactive |
| C[C@H]1CC[C@H]2[C@H](C1)C1=C(OC2(C)C)c2ccccc2C(=O)C1=O | inactive | inactive | inactive | inactive |
| C[C@H]1CC[C@@H]2[C@@H]1C1=C(OC2(C)C)c2ccccc2C(=O)C1=O | inactive | inactive | inactive | inactive |
| Cc1c2ccncc2c(C)c2c1[nH]c1ccccc12 | – | Active | inactive | Active |
| CC1(C)OC2=C(C(=O)c3ccccc3C2=O)[C@H]2c3cc(Br)ccc3OC[C@H]21 | Active | Active | inactive | inactive |
| CC[n+]1c(-c2ccccc2)c2cc(N)ccc2c2ccc(N)cc21 | – | – | – | Active |
| CC1(C)OC2=C(C(=O)c3ccccc3C2=O)[C@H]2c3cc(Br)cc(Br)c3OC[C@H]21 | Active | Active | inactive | inactive |
